# From ChEMBL document CHEMBL4184179, “Synthesis and biological evaluation of novel synthetic chalcone derivatives as anti-tumor agents targeting Cat L and Cat K” (Bioorg Med Chem, 2018)
# Assays:
# [1] = test system: 143B; test: Antiproliferative activity against human 143B cells after 48 hrs by MTT assay; type: functional, cell-based
# [2] = test system: MCF7; test: Antiproliferative activity against human MCF7 cells after 48 hrs by MTT assay; type: functional, cell-based; settings: for IC50: MCF7, 48 h
# [3] = test system: HCT-116; test: Antiproliferative activity against human HCT116 cells after 48 hrs by MTT assay; type: functional, cell-based; settings: for IC50: HCT-116, 48 h
# Summary of the method: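 Cells grown in RPMI 1640 with 10% FBS; about 4×10^3 cells per well seeded, held 24 h at 37°C in 5% CO2, then exposed to compounds at six concentrations (0.001–100 μM) for 48 h. MTT added at 0.5 mg/mL final for 4 h at 37°C, formazan dissolved in DMSO, absorbance read at 540 nm.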
# [4] = target: Cathepsin B (Homo sapiens) (UniProt P07858); test: Inhibition of Cathepsin-B (unknown origin) at 5 uM preincubated for 15 mins followed by Z-Arg-Arg-AMC addition measured after 30 mins by fluorescence assay relative to control
# Summary of the method: (§1)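 Run as for the Cat K assay: enzyme in 50 mM sodium acetate, 2.5 mM EDTA, 1 mM DTT, pH 6.0, compounds screened at 5 μM, 15 min preincubation at 37°C, substrate added, fluorescence (ex 355/em 460 nm) read at 30 min. Substrates: Cat B Z-Arg-Arg-AMC; Cat S Ac-Lys-Gln-Lys-Leu-Arg-AMC; Cat L as for Cat K.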
# [5] = target: Procathepsin L (Homo sapiens) (UniProt P07711); test: Inhibition of Cathepsin-L (unknown origin) at 5 uM preincubated for 15 mins followed by Z-Phe-Arg-AMC addition measured after 30 mins by fluorescence assay relative to control; summary of the method: as §1
# [6] = target: Cathepsin S (Homo sapiens) (UniProt P25774); test: Inhibition of Cathepsin-S (unknown origin) at 5 uM preincubated for 15 mins followed by Ac-Lys-Gln-Lys-Leu-Arg-AMC addition measured after 30 mins by fluorescence assay relative to control; summary of the method: as §1
# [7] = target: T1, Cathepsin K (Homo sapiens) (UniProt P43235); test: Inhibition of recombinant human Cathepsin-K at 5 uM preincubated for 15 mins followed by Z-Phe-Arg-AMC addition measured after 30 mins by fluorescence assay relative to control
# T1 sequence (whole entry): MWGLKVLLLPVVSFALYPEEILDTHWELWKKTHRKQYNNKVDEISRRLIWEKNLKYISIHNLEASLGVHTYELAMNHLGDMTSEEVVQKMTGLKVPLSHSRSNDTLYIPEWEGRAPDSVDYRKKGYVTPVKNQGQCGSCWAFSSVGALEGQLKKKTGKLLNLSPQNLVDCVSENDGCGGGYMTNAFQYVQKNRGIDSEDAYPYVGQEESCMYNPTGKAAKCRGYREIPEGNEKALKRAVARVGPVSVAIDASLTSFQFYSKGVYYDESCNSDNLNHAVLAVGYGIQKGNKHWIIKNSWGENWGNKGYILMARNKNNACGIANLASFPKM
# Summary of the method: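 Recombinant human Cat K (5.5 ng/mL) in 50 mM sodium acetate, 2.5 mM EDTA, 1 mM DTT, pH 6.0, preincubated with compound (5 μM screen) 15 min at 37°C. Reaction started with Z-Phe-Arg-AMC (10 μM, as added). Fluorescence (ex 355/em 460 nm) read after 30 min; inhibition rate calculated from intensity.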
# Chain of Cathepsin S (Homo sapiens) (P25774 115-331 limits assumed): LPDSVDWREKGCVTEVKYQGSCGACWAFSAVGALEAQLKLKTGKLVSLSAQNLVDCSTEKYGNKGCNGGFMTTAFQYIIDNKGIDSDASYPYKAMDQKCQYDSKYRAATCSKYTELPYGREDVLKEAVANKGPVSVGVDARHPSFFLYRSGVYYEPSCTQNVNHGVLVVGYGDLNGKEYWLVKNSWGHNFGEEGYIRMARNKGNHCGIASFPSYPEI
# Chain of Procathepsin L (Homo sapiens) (P07711 114-333 limits assumed): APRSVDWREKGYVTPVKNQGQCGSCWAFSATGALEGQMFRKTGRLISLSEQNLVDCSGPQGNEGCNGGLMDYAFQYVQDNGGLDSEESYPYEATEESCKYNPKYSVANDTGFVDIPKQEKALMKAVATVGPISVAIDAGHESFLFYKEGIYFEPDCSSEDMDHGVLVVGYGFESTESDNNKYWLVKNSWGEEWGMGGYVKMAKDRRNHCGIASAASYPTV
Compound,IC50 [1],IC50 [2],IC50 [3],inhibition [4],inhibition [5],inhibition [6],inhibition [7],Activity [1],Activity [2],Activity [3]
Cc1ccc(C(=O)Nc2cccc(/C=C/C(=O)c3nc4ccccc4[nH]3)c2)cc1,6.56 µM,9.69 µM,1.66 µM,–,–,–,–,–,–,–
O=C(/C=C/c1cccc(NS(=O)(=O)c2ccccc2Cl)c1)c1nc2ccccc2[nH]1,4.79 µM,4.28 µM,0.987 µM,32.5%,62.9%,45.7%,86.5%,–,–,–
O=C(Nc1cccc(/C=C/C(=O)c2nc3ccccc3[nH]2)c1)c1ccc(Br)cc1,7.31 µM,7 µM,2.23 µM,–,–,–,–,–,–,–
O=C(/C=C/c1cccc(NS(=O)(=O)c2ccc(Cl)cc2)c1)c1nc2ccccc2[nH]1,7.45 µM,3.82 µM,1.96 µM,23.8%,58%,89.3%,58.1%,–,–,–
O=C(Nc1cccc(/C=C/C(=O)c2nc3ccccc3[nH]2)c1)c1ccccc1,8.34 µM,11.2 µM,2.44 µM,–,–,–,–,–,–,–
O=C(Nc1cccc(/C=C/C(=O)c2nc3ccccc3[nH]2)c1)c1ccc(Cl)cc1,7.44 µM,8.41 µM,2.27 µM,–,–,–,–,–,–,–
O=C(/C=C/c1cccc(NS(=O)(=O)c2cc(Cl)cc(Cl)c2)c1)c1nc2ccccc2[nH]1,5.95 µM,20 µM,2.84 µM,–,–,–,–,–,–,–
O=C(Nc1cccc(/C=C/C(=O)c2nc3ccccc3[nH]2)c1)c1cccc(C(F)(F)F)c1,9.57 µM,21.5 µM,3.36 µM,–,–,–,–,–,–,–
CC(=O)O[C@H]1C(=O)[C@@]2(C)[C@H]([C@H](OC(=O)c3ccccc3)[C@]3(O)C[C@H](OC(=O)[C@H](O)[C@@H](NC(=O)c4ccccc4)c4ccccc4)C(C)=C1C3(C)C)[C@]1(OC(C)=O)CO[C@@H]1C[C@@H]2O [PACLITAXEL],–,–,0.014 µM,–,–,–,–,–,–,–
O=C(/C=C/c1cccc(NC(=O)c2ccccc2Cl)c1)c1nc2ccccc2[nH]1,3.69 µM,4.57 µM,1.28 µM,–,–,–,–,–,–,–
COc1cccc(C(=O)Nc2cccc(/C=C/C(=O)c3nc4ccccc4[nH]3)c2)c1,4.61 µM,17.8 µM,3.68 µM,–,–,–,–,–,–,–
O=C(/C=C/c1cccc(NS(=O)(=O)c2cccc(Cl)c2)c1)c1nc2ccccc2[nH]1,2.51 µM,4.16 µM,0.737 µM,15.2%,78.9%,52.6%,89.2%,–,–,–
CCCNC(=O)[C@H]1O[C@@H]1C(=O)N[C@H](C(=O)N1CCC[C@H]1C(=O)O)[C@@H](C)CC,–,–,–,100%,–,–,–,–,–,–
Cc1ccc(S(=O)(=O)Nc2cccc(/C=C/C(=O)c3nc4ccccc4[nH]3)c2)cc1,3.22 µM,3.22 µM,1.99 µM,34.3%,93.8%,22%,86%,–,–,–
O=C(Nc1cccc(/C=C/C(=O)c2nc3ccccc3[nH]2)c1)c1cccc(Br)c1,4.62 µM,5.21 µM,1.55 µM,–,–,–,–,–,–,–
Cc1ccccc1C(=O)Nc1cccc(/C=C/C(=O)c2nc3ccccc3[nH]2)c1,8.29 µM,5.87 µM,1.87 µM,–,–,–,–,–,–,–
Cc1ccccc1S(=O)(=O)Nc1cccc(/C=C/C(=O)c2nc3ccccc3[nH]2)c1,4.06 µM,4.13 µM,0.955 µM,40%,71.3%,47.8%,91.3%,–,–,–
O=C(Nc1cccc(/C=C/C(=O)c2nc3ccccc3[nH]2)c1)c1cccc(Cl)c1,3.37 µM,7.83 µM,1.12 µM,30.5%,86%,19.5%,73%,–,–,–
O=c1[nH]cc(F)c(=O)[nH]1 [FLUOROURACIL],25.2 µM,32.6 µM,8.64 µM,–,–,–,–,–,–,–
COc1ccc(C(=O)Nc2cccc(/C=C/C(=O)c3nc4ccccc4[nH]3)c2)cc1,6.33 µM,20.1 µM,4.88 µM,–,–,–,–,–,–,–
Cc1cccc(S(=O)(=O)Nc2cccc(/C=C/C(=O)c3nc4ccccc4[nH]3)c2)c1,0.791 µM,0.886 µM,0.597 µM,45.6%,92.3%,50.1%,93.5%,Dose-dependent effect,Dose-dependent effect,Dose-dependent effect
O=C(/C=C/c1cccc(NC(=O)c2ccccc2Br)c1)c1nc2ccccc2[nH]1,6.05 µM,4.52 µM,1.68 µM,–,–,–,–,–,–,–
CC(C)C[C@H](NC(=O)[C@@H]1O[C@H]1C(=O)O)C(=O)NCCCCN=C(N)N,–,–,–,100%,100%,–,100%,–,–,–
CC(C)(F)C[C@H](C[C@@H](c1ccc(-c2ccc(S(C)(=O)=O)cc2)cc1)C(F)(F)F)C(=O)NC1(C#N)CC1,12.7 µM,45.4 µM,> 100 µM,100%,71.3%,100%,100%,–,–,–
O=C(/C=C/c1ccccc1)c1nc2ccccc2[nH]1,–,–,–,10.1%,35.4%,13%,37.9%,–,–,–
Cc1cccc(C(=O)Nc2cccc(/C=C/C(=O)c3nc4ccccc4[nH]3)c2)c1,4.88 µM,5.59 µM,1.42 µM,41.3%,88.5%,45.2%,78%,–,–,–
O=C(Nc1cccc(/C=C/C(=O)c2nc3ccccc3[nH]2)c1)c1cc(Cl)cc(Cl)c1,3.66 µM,> 100 µM,1.65 µM,–,–,–,–,–,–,–
Cc1ccc(S(=O)(=O)Nc2cccc(/C=C/C(=O)c3nc4ccccc4[nH]3)c2)cc1C,5.05 µM,5.86 µM,2.23 µM,–,–,–,–,–,–,–
Cc1cc(C)cc(S(=O)(=O)Nc2cccc(/C=C/C(=O)c3nc4ccccc4[nH]3)c2)c1,3.33 µM,4.57 µM,1.22 µM,–,–,–,–,–,–,–
Cc1cc(C)cc(C(=O)Nc2cccc(/C=C/C(=O)c3nc4ccccc4[nH]3)c2)c1,4.01 µM,24.6 µM,1.55 µM,–,–,–,–,–,–,–
